From ChEMBL document CHEMBL1124756, “The discovery of potent nonpeptide angiotensin II receptor antagonists: a new class of potent antihypertensives” (J Med Chem, 1990)

What was measured:
[1] = biological target: T1, Angiotensin II receptor (Rattus norvegicus, UniProt P29089+P25095+P35351); experiment: Inhibitory concentration that gave 50 percent displacement of specific binding of [3H]AII (2 nM) to Angiotensin II receptor; type: protein assay
T1 sequence (P29089 whole entry): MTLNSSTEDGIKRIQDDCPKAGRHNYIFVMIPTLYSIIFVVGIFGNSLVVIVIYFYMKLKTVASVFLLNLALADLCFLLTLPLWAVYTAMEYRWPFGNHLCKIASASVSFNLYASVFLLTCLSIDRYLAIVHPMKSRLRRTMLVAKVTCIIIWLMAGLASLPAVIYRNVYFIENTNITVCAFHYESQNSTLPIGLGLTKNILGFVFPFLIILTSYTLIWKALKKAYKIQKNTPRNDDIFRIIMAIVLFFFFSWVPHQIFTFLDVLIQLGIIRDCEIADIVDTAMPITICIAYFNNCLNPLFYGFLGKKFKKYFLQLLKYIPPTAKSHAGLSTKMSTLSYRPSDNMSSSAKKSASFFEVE
T1 sequence (P25095 whole entry): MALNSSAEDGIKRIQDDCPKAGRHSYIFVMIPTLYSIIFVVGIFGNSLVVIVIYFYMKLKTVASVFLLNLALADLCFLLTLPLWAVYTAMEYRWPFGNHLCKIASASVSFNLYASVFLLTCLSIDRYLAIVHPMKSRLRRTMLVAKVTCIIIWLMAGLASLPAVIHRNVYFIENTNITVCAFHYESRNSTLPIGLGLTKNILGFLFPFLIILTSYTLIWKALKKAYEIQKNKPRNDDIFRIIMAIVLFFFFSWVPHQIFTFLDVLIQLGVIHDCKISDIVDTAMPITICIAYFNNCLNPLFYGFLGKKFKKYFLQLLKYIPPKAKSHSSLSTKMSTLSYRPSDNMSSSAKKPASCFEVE
T1 sequence (P35351 whole entry): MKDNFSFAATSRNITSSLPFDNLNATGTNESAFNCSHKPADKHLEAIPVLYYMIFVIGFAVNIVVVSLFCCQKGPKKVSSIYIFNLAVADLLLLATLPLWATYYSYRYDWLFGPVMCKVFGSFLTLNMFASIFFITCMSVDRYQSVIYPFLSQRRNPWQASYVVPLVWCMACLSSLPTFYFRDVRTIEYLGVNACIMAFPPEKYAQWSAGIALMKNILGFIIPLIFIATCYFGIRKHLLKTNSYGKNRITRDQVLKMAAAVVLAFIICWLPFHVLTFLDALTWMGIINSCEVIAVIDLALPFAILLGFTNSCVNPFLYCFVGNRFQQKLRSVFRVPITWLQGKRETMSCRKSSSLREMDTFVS
Outline: (§1)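 Rat adrenal cortical microsomes from male Sprague–Dawley rats, resuspended in 50 mM Tris pH 7.2, 5 mM MgCl2, 0.25% BSA. Membranes (0.02–0.03 mg protein) incubated with [3H]AII 2 nM plus varying inhibitor concentrations, 60 min at 25 °C with shaking. Glass-fiber filtration, scintillation counting, duplicates. Nonspecific binding defined with 1 μM unlabeled AII. IC50 taken from linear portion of displacement curve.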

[2] = biological target: T1, Angiotensin II receptor; experiment: Inhibitory concentration that gave 50 percent displacement of specific binding of [3H]AII (2 nM) to Angiotensin ll receptor; type: protein assay; outline: as §1
[3] = Dissociation constant (pKa); type: physicochemical

Row | Compound | IC50 [1] [µM] | IC50 [2] [µM] | pKa [3]
1 | CCCCc1nc(Cl)c(CC(=O)O)n1Cc1ccccc1[N+](=O)[O-] | 15 | – | –
2 | CCCCc1nc(Cl)c(CC(=O)OC)n1Cc1ccc(NC(=O)c2ccccc2-c2ccccc2C(=O)O)cc1 | 0.19 | – | –
3 | CCCCc1nc(Cl)c(Cc2nnn[nH]2)n1Cc1cccc(-c2nnn[nH]2)c1 | 3.8 | – | –
4 | CCCCc1nc(Cl)c(COC)n1Cc1ccc(C(=O)Nc2ccccc2-c2nn[nH]n2)cc1 | 0.57 | – | –
5 | C1CCC(NC2CCCCC2)CC1.CCCCc1nc(Cl)c(CC(=O)OC)n1Cc1ccc(NC(=O)c2c(Cl)ccc(Cl)c2C(=O)O)cc1 | 0.018 | – | –
6 | CCCCc1nc(CC(=O)OC)c(Cl)n1Cc1ccc(NC(=O)c2ccccc2C(=O)O)cc1 | 0.42 | – | –
7 | Cc1nccn1Cc1ccc(NC(=O)c2ccccc2C(=O)O)cc1 | – | 100 | –
8 | CCCCc1nc(Cl)c(CC(=O)OC)n1Cc1ccc(NC(=O)C(F)(F)F)cc1 | 27 | – | 9.5
9 | CCCCc1nc(Cl)c(CC(=O)OC)n1Cc1ccc(NC(=O)c2cc(Br)ccc2NS(=O)(=O)C(F)(F)F)cc1 | 40 | – | 4.5
10 | CCCCc1nc(CC(=O)O)c(Cl)n1Cc1ccc(C(=O)O)cc1 | 19 | – | –
11 | CCCCc1nccn1Cc1ccc(NC(=O)c2ccccc2C(=O)O)cc1 | – | 0.62 | –
12 | CCCc1nccn1Cc1ccc(NC(=O)c2ccccc2C(=O)O)cc1 | – | 3.7 | –
13 | CCCCc1nc(Cl)c(CC(=O)OC)n1Cc1ccc(NC(=O)c2cc(C)ccc2NS(=O)(=O)C(F)(F)F)cc1 | 0.81 | – | 4.5
14 | CCCCc1nc(Cl)c(CC(=O)OC)n1Cc1ccc(NC(=O)c2cccc(NS(=O)(=O)C(F)(F)F)c2)cc1 | 1.3 | – | –
15 | CCCCc1nc(Cl)c(CC(=O)OC)n1Cc1ccc(N(Cc2ccccc2)C(=O)c2ccccc2NS(=O)(=O)C(F)(F)F)cc1 | 2.7 | – | 4.5
16 | O=C(O)c1ccccc1C(=O)Nc1ccc(Cn2ccnc2)cc1 | – | 100 | –
17 | CCCCc1nc(Cl)c(CC(=O)OC)n1Cc1ccc(NC(=O)C2CCCCC2NS(=O)(=O)C(F)(F)F)cc1 (stereo in doubt; 51) | 4.5 | – | 7.6
18 | CCCCc1nc(Cl)c(COC)n1Cc1ccc(NC(=O)CC(C(=O)O)c2ccccc2)cc1 (configuration not stated) | 2.8 | – | –
19 | CCCCc1nc(Cl)c(COC)n1Cc1ccc(N(C)C(=O)c2c(Cl)ccc(Cl)c2C(=O)O)cc1 | 5.7 | – | –
20 | O=C(O)c1ccccc1C(=O)Nc1ccc(Cn2cncc2CO)cc1 | – | > 100 | –
21 | CCCCc1nc(Cl)c(CC(=O)O)n1Cc1ccc(CC(=O)O)cc1 | 13 | – | –
22 | CCCCc1nc(Cl)c(CC(=O)OC)n1Cc1ccc(NC(=O)c2cc([N+](=O)[O-])cc([N+](=O)[O-])c2O)cc1 | > 30 | – | 4.3
23 | CCCCc1nc(Cl)c(CC(=O)OC)n1Cc1ccc(NC(=O)/C=C\C(=O)O)cc1 | 11 | – | –
24 | O=C(O)c1ccccc1C(=O)Nc1ccc(Cn2ccnc2CCc2ccccc2)cc1 | – | 9.4 | –
25 | CCCCCCCc1nccn1Cc1ccc(NC(=O)c2ccccc2C(=O)O)cc1 | 1.1 | – | –
26 | CCCCc1nc(Cl)c(CC(=O)OC)n1Cc1ccc(NC(=O)c2cccc(C)c2NS(=O)(=O)C(F)(F)F)cc1 | 0.19 | – | 4.5
27 | O=C(O)c1ccccc1C(=O)Nc1ccc(Cn2c(CCCc3ccccc3)nc(Cl)c2CO)cc1 | 80 | – | –
28 | CCc1nccn1Cc1ccc(NC(=O)c2ccccc2C(=O)O)cc1 | – | 8.5 | –
29 | CCCCc1nc(Cl)c(COC(C)=O)n1Cc1ccc(C(=O)O)cc1 | 5.3 | – | –
30 | CCCCc1nc(Cl)c(CC(=O)OC)n1Cc1ccccc1NC(=O)c1ccccc1C(=O)O | 100 | – | –

Continued, values first:

Row | IC50 [1] [µM] | IC50 [2] [µM] | pKa [3] | Compound
31 | – | 12 | – | CC(C)c1nccn1Cc1ccc(NC(=O)c2ccccc2C(=O)O)cc1
32 | 5.8 | – | – | CCCCc1nc(Cl)c(CC(=O)OC)n1Cc1ccc(NC(=O)c2cc3ccccc3cc2C(=O)O)cc1
33 | 0.5 | – | – | CCCCc1nc(Cl)c(COC)n1Cc1ccc(C(=O)Nc2cccc(C)c2C(=O)O)cc1
34 | > 100 | – | – | CCCCc1nc(Cl)c(CC(=O)OC)n1Cc1ccccc1NC(=O)c1ccccc1NS(=O)(=O)C(F)(F)F
35 | 100 | – | – | CCCCc1nc(Cl)c(CC(=O)OC)n1Cc1ccc(N)cc1
36 | – | 0.24 | – | CCCCCc1nccn1Cc1ccc(NC(=O)c2ccccc2C(=O)O)cc1
37 | 0.38 | – | – | CCCCc1nc(Cl)c(CC(=O)OC)n1Cc1ccc(NC(=O)c2cc(C)ccc2C(=O)O)cc1
38 | 8 | – | – | CCCCc1nc(Cl)c(COC)n1Cc1ccc(C(=O)Nc2ccccc2C(=O)O)cc1
39 | 3.4 | – | 4.5 | CCCCc1nc(Cl)c(CC(=O)OC)n1Cc1ccc(NC(=O)c2cc(I)ccc2NS(=O)(=O)C(F)(F)F)cc1
40 | 22 | – | – | CCCCc1nc(Cl)c(COC)n1Cc1ccc(C(=O)N[C@@H](Cc2ccccc2)C(=O)O)cc1
41 | 3.1 | – | – | CCCCc1nc(Cl)c(CC(=O)OC)n1Cc1ccc(N2C(=O)c3ccccc3C2=O)cc1
42 | 40 | – | – | CCCCc1nc(Cl)c(CC(=O)OC)n1Cc1ccc(NCc2ccccc2)cc1
43 | 5.9 | – | 4.5 | CCCCc1nc(Cl)c(CC(=O)OC)n1Cc1ccc(NC(=O)c2cc(Cl)ccc2NS(=O)(=O)C(F)(F)F)cc1
44 | 100 | – | – | CCCCc1nc(Cl)c(CO)n1Cc1ccc(OC)cc1
45 | 7.5 | – | – | CCCCc1nc(Cl)c(COC)n1Cc1ccc(NC(=O)C(CC(=O)O)c2ccccc2)cc1 (configuration not stated)
46 | 100 | – | – | CCCCc1nc(Cl)c(CC(=O)OC)n1Cc1ccc([N+](=O)[O-])cc1
47 | 38 | – | – | CCCCc1nc(Cl)c(CC(=O)O)n1Cc1ccccc1C(=O)O
48 | 0.08 | – | – | CCCCc1nc(Cl)c(CC(=O)OC)n1Cc1ccc(NC(=O)c2c(OC)cccc2C(=O)O)cc1
49 | 0.032 | – | – | CCCCc1nc(Cl)c(CC(=O)OC)n1Cc1ccc(NC(=O)c2c(C)cccc2C(=O)O)cc1

Row | IC50 [1] [µM] | IC50 [2] [µM] | pKa [3] | Compound
50 | 120 | – | – | CCCCc1nc(Cl)c(COC)n1Cc1ccc(C(=O)N2CCC[C@@H]2C(=O)O)cc1
51 | – | 2.8 | – | O=C(O)c1ccccc1C(=O)Nc1ccc(Cn2ccnc2CC2CCCCC2)cc1
52 | 2.3 | – | 8.9 | CCCCc1nc(Cl)c(CC(=O)OC)n1Cc1ccc(NC(=O)c2ccccc2NS(C)(=O)=O)cc1
53 | 3.9 | – | 7.6 | CCCCc1nc(Cl)c(CC(=O)OC)n1Cc1ccc(NC(=O)C2CCCCC2NS(=O)(=O)C(F)(F)F)cc1 (stereo in doubt; 50)
54 | 1.2 | – | 4 | CCCCc1nc(Cl)c(Cc2nnn[nH]2)n1Cc1ccc(-c2nnn[nH]2)cc1
55 | 6.1 | – | – | CCCCc1nc(Cl)c(COC)n1Cc1ccc(C(=O)N[C@H](Cc2ccccc2)C(=O)O)cc1
56 | > 10 | – | – | CCCCc1nc(Cl)c(CC(=O)OC)n1Cc1ccc(N2C(=O)C(c3ccccc3)=C(c3ccccc3)C2=O)cc1
57 | 28 | – | – | CCCCc1nc(Cl)c(CO)n1Cc1ccc(C=O)cc1
58 | 0.5 | – | 4.5 | CCCCc1nc(Cl)c(CC(=O)OC)n1Cc1ccc(NC(=O)c2ccccc2NS(=O)(=O)C(F)(F)F)cc1
59 | – | 0.35 | – | CCCCCCc1nccn1Cc1ccc(NC(=O)c2ccccc2C(=O)O)cc1
60 | 0.4 | – | – | CCCCc1nc(Cl)c(CC(=O)OC)n1Cc1ccc(NC(=O)c2cccc([N+](=O)[O-])c2C(=O)O)cc1
61 | 6.4 | – | – | CCCCc1nc(Cl)c(COC)n1Cc1ccc(C(=O)N2CCC[C@H]2C(=O)O)cc1
62 | 100 | – | – | CCCCc1nc(Cl)c(CC(=O)O)n1Cc1cccc(C(=O)O)c1
63 | 100 | – | – | CCCCc1nc(CO)c(Cl)n1Cc1ccc(C(=O)O)cc1
64 | 2.1 | – | 4.5 | CCCCc1nc(Cl)c(CC(=O)OC)n1Cc1ccc(NS(=O)(=O)C(F)(F)F)cc1
65 | – | 2.5 | – | COc1ccc(Cc2nccn2Cc2ccc(NC(=O)c3ccccc3C(=O)O)cc2)cc1
66 | 6.9 | – | – | CCCCc1nc(Cl)c(CC(=O)OC)n1Cc1ccc(NC(=O)c2ccc([N+](=O)[O-])cc2C(=O)O)cc1
67 | > 100 | – | – | CCCCc1nc(Cl)c(CO)n1Cc1ccc(/C=N/O)cc1
68 | 84 | – | – | CCCCc1nc(Cl)c(CC(=O)OC)n1Cc1ccc(NC(=O)c2ccc(NS(=O)(=O)C(F)(F)F)cc2)cc1
